Measurements from ChEMBL document CHEMBL1165965, “Synthesis and structure-activity relationships of 1,2,3,4-tetrahydropyrido[2,3-b]pyrazines as potent and selective inhibitors of the anaplastic lymphoma kinase” (Bioorg Med Chem, 2010).

Columns and labels:
[1] = biological target: Myosin light chain kinase 2, skeletal/cardiac muscle (Homo sapiens) (UniProt Q9H1R3); test: Inhibition of MYLK2 at 1 uM
[2] = system: T1, Receptor-type tyrosine-protein kinase FLT3 (Homo sapiens), P36888 [D835Y]; test: Inhibition of FLT3 D835Y mutant at 1 uM
T1 sequence (whole entry): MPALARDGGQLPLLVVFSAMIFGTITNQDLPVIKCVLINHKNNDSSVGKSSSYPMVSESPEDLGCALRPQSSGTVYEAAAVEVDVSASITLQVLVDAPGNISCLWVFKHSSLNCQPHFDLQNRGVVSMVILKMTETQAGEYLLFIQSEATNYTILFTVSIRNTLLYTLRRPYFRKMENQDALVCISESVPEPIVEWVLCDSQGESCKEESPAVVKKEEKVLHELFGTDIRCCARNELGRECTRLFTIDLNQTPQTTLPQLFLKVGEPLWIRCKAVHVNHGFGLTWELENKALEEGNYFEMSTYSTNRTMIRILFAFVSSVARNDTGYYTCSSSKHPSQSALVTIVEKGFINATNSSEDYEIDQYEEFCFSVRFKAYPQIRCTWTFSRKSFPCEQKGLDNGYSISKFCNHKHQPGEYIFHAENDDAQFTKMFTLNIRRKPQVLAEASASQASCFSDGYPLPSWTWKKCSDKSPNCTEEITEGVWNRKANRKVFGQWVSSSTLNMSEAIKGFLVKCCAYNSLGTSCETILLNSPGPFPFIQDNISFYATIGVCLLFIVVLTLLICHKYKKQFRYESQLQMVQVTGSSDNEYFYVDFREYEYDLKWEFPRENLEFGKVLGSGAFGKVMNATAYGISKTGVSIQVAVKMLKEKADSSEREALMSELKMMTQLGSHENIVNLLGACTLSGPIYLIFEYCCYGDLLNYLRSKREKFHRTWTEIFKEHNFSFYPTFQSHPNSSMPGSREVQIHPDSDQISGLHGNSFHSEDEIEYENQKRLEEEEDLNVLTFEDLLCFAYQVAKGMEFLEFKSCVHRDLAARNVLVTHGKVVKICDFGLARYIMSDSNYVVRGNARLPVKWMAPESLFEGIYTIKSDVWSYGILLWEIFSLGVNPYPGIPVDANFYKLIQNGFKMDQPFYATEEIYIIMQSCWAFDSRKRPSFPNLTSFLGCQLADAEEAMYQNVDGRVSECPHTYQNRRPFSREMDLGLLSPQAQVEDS
Method in brief: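 Single-concentration screen on the Ambit KINOMEscan platform, run against a panel of 250–400 kinases. Per-kinase inhibition was also summarized as S(90), the fraction of kinases inhibited by more than 90%.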

[3] = biological target: Epidermal growth factor receptor (Homo sapiens) (UniProt P00533); test: Inhibition of EGFR at 1 uM
Method in brief: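 Single-concentration screen using Ambit Bioscience KINOMEscan technology across a panel of 250–400 kinases. Per-kinase inhibition from this screen was summarized as S(90), the fraction of kinases inhibited by more than 90%.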

[4] = system: Phosphatidylinositol 4,5-bisphosphate 3-kinase catalytic subunit alpha isoform (Homo sapiens), P42336 [C420R]; test: Inhibition of PIK3CA C420R mutant at 1 uM
[5] = biological target: Tyrosine-protein kinase receptor Tie-1 (Homo sapiens) (UniProt P35590); test: Inhibition of TIE1 at 1 uM
[6] = biological target: Dual specificity protein kinase CLK2 (Homo sapiens) (UniProt P49760); test: Inhibition of CLK2 at 1 uM
Method in brief: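 Ambit KINOMEscan screen at a single concentration across a 250–400 kinase panel, recorded as percent inhibition. Selectivity was expressed as S(90), the fraction of kinases inhibited >90%.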

[7] = biological target: Dual specificity mitogen-activated protein kinase kinase 1 (Homo sapiens) (UniProt Q02750); test: Inhibition of MEK1 at 1 uM
[8] = biological target: Protein kinase C eta type (Homo sapiens) (UniProt P24723); test: Inhibition of PRKCH at 1 uM
[9] = biological target: T2, Myosin-IIIb (Homo sapiens) (UniProt Q8WXR4); test: Inhibition of MYO3B at 1 uM
T2 sequence (whole entry): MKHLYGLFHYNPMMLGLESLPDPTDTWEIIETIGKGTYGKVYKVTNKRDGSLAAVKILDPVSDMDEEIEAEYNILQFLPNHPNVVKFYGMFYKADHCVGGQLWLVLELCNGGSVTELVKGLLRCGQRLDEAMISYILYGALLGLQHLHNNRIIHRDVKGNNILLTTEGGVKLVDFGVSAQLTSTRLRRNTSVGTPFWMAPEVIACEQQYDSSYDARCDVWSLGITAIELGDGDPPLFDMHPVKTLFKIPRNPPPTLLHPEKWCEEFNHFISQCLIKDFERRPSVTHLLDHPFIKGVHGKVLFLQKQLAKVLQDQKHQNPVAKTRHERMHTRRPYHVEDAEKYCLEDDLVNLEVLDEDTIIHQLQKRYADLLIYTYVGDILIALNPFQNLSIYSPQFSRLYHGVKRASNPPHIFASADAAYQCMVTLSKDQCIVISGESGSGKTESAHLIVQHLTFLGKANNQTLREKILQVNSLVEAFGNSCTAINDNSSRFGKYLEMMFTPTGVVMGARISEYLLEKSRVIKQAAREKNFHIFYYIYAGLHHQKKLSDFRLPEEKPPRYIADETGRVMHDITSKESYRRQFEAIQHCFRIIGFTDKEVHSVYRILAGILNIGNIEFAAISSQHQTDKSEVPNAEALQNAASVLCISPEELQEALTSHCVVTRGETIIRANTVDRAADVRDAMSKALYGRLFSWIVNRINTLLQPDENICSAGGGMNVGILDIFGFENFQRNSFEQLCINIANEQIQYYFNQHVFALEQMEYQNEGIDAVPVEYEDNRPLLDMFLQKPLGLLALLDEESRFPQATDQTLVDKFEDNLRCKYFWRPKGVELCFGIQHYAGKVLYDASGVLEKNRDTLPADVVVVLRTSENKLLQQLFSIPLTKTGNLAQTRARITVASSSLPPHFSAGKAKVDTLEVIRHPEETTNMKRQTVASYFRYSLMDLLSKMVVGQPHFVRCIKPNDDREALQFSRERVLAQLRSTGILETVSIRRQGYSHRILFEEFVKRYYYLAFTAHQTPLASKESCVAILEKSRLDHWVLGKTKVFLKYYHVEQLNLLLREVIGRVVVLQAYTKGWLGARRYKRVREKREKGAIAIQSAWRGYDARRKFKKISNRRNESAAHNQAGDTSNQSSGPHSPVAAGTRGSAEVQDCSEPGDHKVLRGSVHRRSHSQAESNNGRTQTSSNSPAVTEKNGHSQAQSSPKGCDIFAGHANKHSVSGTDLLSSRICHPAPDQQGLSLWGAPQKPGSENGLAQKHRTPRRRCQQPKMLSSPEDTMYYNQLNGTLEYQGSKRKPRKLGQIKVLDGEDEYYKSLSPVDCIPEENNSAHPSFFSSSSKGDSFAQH

[10] = biological target: Serine/threonine-protein kinase pim-2 (Homo sapiens) (UniProt Q9P1W9); test: Inhibition of PIM2 at 1 uM
Sequence of Serine/threonine-protein kinase pim-2 (Homo sapiens) (Q9P1W9 whole entry, looked up): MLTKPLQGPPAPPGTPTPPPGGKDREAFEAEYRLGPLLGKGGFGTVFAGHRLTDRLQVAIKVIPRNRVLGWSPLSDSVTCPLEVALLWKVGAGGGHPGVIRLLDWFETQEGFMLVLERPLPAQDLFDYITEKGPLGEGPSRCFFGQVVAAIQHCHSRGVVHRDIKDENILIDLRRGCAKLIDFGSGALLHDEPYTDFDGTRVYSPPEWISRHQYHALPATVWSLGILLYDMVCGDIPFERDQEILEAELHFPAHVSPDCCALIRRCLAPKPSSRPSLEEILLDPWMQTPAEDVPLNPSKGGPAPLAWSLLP

Sequence of Myosin light chain kinase 2, skeletal/cardiac muscle (Homo sapiens) (Q9H1R3 whole entry): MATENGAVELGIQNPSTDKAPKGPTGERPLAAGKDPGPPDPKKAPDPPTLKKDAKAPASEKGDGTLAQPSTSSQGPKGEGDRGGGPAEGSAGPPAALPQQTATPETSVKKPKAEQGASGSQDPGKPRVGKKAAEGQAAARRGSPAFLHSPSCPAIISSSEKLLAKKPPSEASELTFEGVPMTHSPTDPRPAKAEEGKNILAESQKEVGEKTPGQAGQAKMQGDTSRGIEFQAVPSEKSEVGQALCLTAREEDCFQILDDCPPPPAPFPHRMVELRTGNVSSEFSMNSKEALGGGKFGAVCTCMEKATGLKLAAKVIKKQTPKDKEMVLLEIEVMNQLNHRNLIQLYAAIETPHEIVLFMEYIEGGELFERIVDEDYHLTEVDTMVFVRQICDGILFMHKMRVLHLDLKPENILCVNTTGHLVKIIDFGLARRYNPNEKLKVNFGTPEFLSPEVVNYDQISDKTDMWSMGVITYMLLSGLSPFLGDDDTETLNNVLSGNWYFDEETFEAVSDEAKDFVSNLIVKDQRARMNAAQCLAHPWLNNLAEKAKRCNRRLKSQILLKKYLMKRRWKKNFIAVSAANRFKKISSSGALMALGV
Sequence of Dual specificity mitogen-activated protein kinase kinase 1 (Homo sapiens) (Q02750 whole entry): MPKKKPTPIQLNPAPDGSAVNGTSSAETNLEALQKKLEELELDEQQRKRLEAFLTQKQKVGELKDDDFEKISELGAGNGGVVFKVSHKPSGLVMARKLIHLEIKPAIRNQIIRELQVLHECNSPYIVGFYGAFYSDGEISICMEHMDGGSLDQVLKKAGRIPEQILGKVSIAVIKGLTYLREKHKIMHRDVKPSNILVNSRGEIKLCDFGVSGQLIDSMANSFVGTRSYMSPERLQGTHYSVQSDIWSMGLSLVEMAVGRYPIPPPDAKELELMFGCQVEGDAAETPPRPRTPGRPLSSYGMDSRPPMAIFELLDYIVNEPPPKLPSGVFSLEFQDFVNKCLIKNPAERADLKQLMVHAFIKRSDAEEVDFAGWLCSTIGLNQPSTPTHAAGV
Sequence of Phosphatidylinositol 4,5-bisphosphate 3-kinase catalytic subunit alpha isoform (Homo sapiens), P42336 [C420R] (P42336 whole entry C420R, canonical isoform): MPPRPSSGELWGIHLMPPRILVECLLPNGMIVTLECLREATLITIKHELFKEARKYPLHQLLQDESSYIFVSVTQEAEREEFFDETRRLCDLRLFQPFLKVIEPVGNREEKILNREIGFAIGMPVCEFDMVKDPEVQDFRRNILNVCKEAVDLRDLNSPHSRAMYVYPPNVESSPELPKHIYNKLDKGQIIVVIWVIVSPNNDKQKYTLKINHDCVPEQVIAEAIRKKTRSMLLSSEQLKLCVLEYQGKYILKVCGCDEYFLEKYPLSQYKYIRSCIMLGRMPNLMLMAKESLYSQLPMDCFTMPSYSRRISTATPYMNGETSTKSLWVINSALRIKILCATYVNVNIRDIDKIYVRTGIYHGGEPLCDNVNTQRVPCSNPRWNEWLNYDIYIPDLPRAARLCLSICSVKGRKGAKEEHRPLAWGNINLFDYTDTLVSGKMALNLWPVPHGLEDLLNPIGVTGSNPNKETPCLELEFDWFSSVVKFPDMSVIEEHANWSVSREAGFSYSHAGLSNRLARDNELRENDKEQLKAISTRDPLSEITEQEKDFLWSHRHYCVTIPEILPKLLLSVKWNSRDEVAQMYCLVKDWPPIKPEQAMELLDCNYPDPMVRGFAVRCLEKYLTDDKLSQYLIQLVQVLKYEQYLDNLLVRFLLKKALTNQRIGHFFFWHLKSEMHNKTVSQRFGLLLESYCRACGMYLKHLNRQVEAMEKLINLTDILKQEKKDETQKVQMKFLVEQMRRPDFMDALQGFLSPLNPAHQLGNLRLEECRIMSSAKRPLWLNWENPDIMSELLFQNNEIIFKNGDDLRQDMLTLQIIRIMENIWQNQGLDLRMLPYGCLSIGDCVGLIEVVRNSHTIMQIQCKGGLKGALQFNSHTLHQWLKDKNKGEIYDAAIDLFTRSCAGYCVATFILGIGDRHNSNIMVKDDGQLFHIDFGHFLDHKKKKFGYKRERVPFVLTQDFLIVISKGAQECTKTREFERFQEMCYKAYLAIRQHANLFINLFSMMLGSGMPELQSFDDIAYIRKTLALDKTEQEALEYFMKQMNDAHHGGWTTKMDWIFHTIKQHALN
Sequence of Dual specificity protein kinase CLK2 (Homo sapiens) (P49760 whole entry, looked up): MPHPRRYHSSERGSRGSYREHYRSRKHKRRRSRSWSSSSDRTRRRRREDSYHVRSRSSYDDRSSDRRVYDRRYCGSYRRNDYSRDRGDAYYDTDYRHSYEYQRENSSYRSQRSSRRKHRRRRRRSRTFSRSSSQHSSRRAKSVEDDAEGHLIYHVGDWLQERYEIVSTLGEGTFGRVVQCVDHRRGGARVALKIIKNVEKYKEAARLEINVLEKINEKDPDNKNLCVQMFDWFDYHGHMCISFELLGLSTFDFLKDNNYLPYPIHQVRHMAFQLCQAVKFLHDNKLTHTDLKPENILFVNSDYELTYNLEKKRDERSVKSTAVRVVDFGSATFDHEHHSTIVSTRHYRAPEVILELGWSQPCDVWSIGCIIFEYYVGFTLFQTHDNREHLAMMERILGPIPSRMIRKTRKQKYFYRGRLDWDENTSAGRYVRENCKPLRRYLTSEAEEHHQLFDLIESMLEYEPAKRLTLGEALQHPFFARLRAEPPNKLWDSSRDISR
Sequence of Epidermal growth factor receptor (Homo sapiens) (P00533 whole entry): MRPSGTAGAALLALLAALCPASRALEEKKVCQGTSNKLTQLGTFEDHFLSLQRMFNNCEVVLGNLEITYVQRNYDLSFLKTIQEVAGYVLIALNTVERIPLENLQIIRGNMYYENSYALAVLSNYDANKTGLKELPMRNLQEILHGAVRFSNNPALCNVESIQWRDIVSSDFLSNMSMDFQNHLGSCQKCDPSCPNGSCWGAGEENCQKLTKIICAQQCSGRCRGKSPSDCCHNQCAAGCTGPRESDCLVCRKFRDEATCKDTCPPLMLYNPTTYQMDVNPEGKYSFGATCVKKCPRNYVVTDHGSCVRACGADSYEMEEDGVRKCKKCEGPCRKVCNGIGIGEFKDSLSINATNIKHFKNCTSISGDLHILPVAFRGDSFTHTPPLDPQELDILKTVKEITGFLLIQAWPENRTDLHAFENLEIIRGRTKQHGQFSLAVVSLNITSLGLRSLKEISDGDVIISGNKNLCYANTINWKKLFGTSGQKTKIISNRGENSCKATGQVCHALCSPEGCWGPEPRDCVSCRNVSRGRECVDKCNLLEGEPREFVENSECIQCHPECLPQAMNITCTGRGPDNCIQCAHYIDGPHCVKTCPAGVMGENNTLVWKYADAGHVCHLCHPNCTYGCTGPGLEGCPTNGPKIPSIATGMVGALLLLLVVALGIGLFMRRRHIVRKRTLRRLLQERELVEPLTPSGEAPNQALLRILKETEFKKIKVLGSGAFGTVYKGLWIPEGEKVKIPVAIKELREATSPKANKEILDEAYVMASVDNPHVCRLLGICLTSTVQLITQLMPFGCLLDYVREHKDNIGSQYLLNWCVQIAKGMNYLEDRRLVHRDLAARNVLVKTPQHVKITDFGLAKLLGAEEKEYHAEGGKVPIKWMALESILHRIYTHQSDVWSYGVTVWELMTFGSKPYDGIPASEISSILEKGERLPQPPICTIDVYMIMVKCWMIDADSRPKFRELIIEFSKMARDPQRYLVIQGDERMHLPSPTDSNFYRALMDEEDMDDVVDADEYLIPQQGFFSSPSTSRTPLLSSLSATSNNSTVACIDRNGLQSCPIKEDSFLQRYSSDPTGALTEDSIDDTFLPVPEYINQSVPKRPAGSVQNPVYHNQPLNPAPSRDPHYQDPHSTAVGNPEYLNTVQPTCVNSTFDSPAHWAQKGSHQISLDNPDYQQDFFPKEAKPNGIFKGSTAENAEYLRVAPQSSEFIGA
Sequence of Protein kinase C eta type (Homo sapiens) (P24723 whole entry): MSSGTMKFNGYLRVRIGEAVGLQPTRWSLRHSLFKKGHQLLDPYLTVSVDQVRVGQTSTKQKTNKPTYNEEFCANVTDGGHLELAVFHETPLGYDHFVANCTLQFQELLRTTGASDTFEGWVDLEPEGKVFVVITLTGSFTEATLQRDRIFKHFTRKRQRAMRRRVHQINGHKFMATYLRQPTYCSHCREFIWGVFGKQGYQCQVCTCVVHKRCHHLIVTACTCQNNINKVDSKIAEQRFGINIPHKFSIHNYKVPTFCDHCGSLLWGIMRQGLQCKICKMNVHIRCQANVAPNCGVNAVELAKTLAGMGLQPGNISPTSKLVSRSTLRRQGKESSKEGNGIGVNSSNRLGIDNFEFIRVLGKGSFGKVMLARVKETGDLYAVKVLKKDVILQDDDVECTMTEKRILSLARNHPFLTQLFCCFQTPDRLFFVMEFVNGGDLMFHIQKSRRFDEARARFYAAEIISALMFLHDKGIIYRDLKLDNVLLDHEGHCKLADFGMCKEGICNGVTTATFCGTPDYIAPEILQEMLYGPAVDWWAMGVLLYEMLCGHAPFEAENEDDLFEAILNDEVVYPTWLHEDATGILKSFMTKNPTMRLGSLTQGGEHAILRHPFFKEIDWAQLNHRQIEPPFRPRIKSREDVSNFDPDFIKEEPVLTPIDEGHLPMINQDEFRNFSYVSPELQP

| Structure (SMILES) | inhibition [1] [%] | inhibition [2] [%] | inhibition [3] [%] | inhibition [4] [%] | inhibition [5] [%] | inhibition [6] [%] | inhibition [7] [%] | inhibition [8] [%] | inhibition [9] [%] | inhibition [10] [%] |
| --- | --- | --- | --- | --- | --- | --- | --- | --- | --- | --- |
| CN1CCN(c2ccc(-c3cnc4c(c3)N(Cc3cc(F)ccc3F)CCN4)cn2)CC1 | < 50 | 80.8 | < 50 | < 50 | < 50 | < 50 | < 50 | < 50 | < 50 | < 50 |
| O=C(c1ccc(-c2cnc3c(c2)N(Cc2cc(Cl)ccc2C(F)(F)F)CCN3)cc1)N1CCC(N2CCCC2)CC1 | < 50 | 75.5 | < 50 | – | – | < 50 | – | < 50 | – | < 50 |
| O=C(c1ccc(-c2cnc3c(c2)N(Cc2cc(Cl)ccc2C(F)(F)F)CCN3)cc1)N1CCCCC1 | < 50 | < 50 | < 50 | – | – | < 50 | – | < 50 | – | < 50 |
| CN1CCN(c2ccc(-c3cnc4c(c3)N(Cc3c(F)ccc(F)c3Cl)CCN4)cn2)CC1 | < 50 | < 50 | < 50 | < 50 | < 50 | < 50 | < 50 | < 50 | < 50 | < 50 |
| COC1CCN(C(=O)c2ccc(-c3cnc4c(c3)N(Cc3cc(Cl)ccc3C(F)(F)F)CCN4)cc2)CC1 | < 50 | 66.7 | < 50 | – | – | < 50 | – | < 50 | – | < 50 |
| O=C(O)c1ccc(-c2cnc3c(c2)N(Cc2cc(Cl)ccc2C(F)(F)F)CCN3)cc1 | < 50 | < 50 | < 50 | – | – | < 50 | – | < 50 | – | < 50 |
| CC(=O)N1CCN(c2cc(-c3cnc4c(c3)N(Cc3cc(Cl)ccc3C(F)(F)F)CCN4)ccn2)CC1 | < 50 | 87 | < 50 | < 50 | < 50 | < 50 | < 50 | < 50 | < 50 | < 50 |
| FC(F)(F)c1ccc(Cl)cc1CN1CCNc2ncc(-c3ccnc(N4CCNCC4)c3)cc21 | < 50 | 93 | < 50 | < 50 | 81 | < 50 | < 50 | < 50 | < 50 | < 50 |
| CN1CCN(c2ccc(-c3cnc4c(c3)N(Cc3cc(Cl)ccc3C(F)(F)F)CCN4)cn2)CC1 | < 50 | 85 | < 50 | < 50 | < 50 | < 50 | < 50 | < 50 | < 50 | < 50 |
| CN1CCN(c2ccc(-c3cnc4c(c3)N(Cc3cc(Cl)ccc3Cl)CCN4)cn2)CC1 | < 50 | 87 | < 50 | < 50 | < 50 | < 50 | < 50 | < 50 | < 50 | < 50 |
